From ChEMBL document CHEMBL1153726, “Synthesis and anticancer activity of sclerophytin-inspired hydroisobenzofurans” (Bioorg Med Chem Lett, 2009)

Legend:
Assay type in all cases: functional
IGROV-1 [1] = assay: Growth inhibition of human IGROV1 cells at 10 uM after 96 hrs by MTT assay; set-up: scale not given: the % may be the effect or the level left
SW-620 = assay: Growth inhibition of human SW620 cells at 1 nM after 96 hrs by MTT assay; set-up: scale not given: the % may be the effect or the level left
NCI-H322M = assay: Growth inhibition of human NCI-H322M cells at 10 uM after 96 hrs by MTT assay; set-up: scale not given: the % may be the effect or the level left
U-251 = assay: Growth inhibition of human U251 cells at 100 nM after 96 hrs by MTT assay; set-up: scale not given: the % may be the effect or the level left
786-0 = assay: Growth inhibition of human 786-0 cells at 10 uM after 96 hrs by MTT assay; set-up: scale not given: the % may be the effect or the level left
SNB-75 = assay: Growth inhibition of human SNB75 cells at 100 nM after 96 hrs by MTT assay; set-up: scale not given: the % may be the effect or the level left
[2] = Growth inhibition of human Hs 578T cells after 96 hrs by MTT assay
Outline: (§1)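 Run in the NCI 60 human tumour cell line panel as a five-dose assay. GI50 and LC50 were reported for each cell line.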

M14 = assay: Growth inhibition of human M14 cells at 1 nM after 96 hrs by MTT assay; set-up: scale not given: the % may be the effect or the level left
SF-295 = assay: Growth inhibition of human SF295 cells after 96 hrs by MTT assay; details: SF-295, 96 h
Outline: (§2)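 Tested in the NCI 60-cell-line panel in five-dose format; GI50 and LC50 values reported for each cell line.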

OVCAR-8 = assay: Growth inhibition of human OVCAR8 cells at 10 nM after 96 hrs by MTT assay; set-up: scale not given: the % may be the effect or the level left
NCI-H522 = assay: Growth inhibition of human NCI-H522 cells at 10 uM after 96 hrs by MTT assay; set-up: scale not given: the % may be the effect or the level left
NCI-H23 [3] = assay: Growth inhibition of human NCI-H23 cells at 1 uM after 96 hrs by MTT assay; set-up: scale not given: the % may be the effect or the level left
DU-145 = assay: Growth inhibition of human DU145 cells at 10 uM after 96 hrs by MTT assay; set-up: scale not given: the % may be the effect or the level left
SK-MEL-28 = assay: Growth inhibition of human SK-MEL-28 cells at 10 nM after 96 hrs by MTT assay; set-up: scale not given: the % may be the effect or the level left
SNB-19 = assay: Growth inhibition of human SNB19 cells at 1 nM after 96 hrs by MTT assay; set-up: scale not given: the % may be the effect or the level left
NCI-H23 [4] = assay: Growth inhibition of human NCI-H23 cells at 100 nM after 96 hrs by MTT assay; set-up: scale not given: the % may be the effect or the level left
SN12C = assay: Growth inhibition of human SN12C cells at 10 uM after 96 hrs by MTT assay; set-up: scale not given: the % may be the effect or the level left
NCI-H460 = assay: Growth inhibition of human NCI-H460 cells at 1 uM after 96 hrs by MTT assay; set-up: scale not given: the % may be the effect or the level left
UACC-62 = assay: Growth inhibition of human UACC62 cells at 100 nM after 96 hrs by MTT assay; set-up: scale not given: the % may be the effect or the level left
IGROV-1 [5] = assay: Growth inhibition of human IGROV1 cells after 96 hrs by MTT assay; details: IGROV-1, 96 h; outline: as §1
[6] = Growth inhibition of human […] cells after 96 hrs by MTT assay; outline: as §2
[7] = read-out: LC50 (the source's name)
[8] = read-out: Log10GI50 (converted)
[9] = read-out: Log10LC50 (converted)

Work on `C=C(C)[C@H]1CC=C(C)C2=CO[C@@H](c3ccccc3F)[C@@H]21` yielded an Activity (IGROV-1 [1]) of 65.74%, an Activity (SW-620) of 96% and an Activity (NCI-H322M) of 120.7%. For the same compound, the Activity (U-251) was 80%, the Activity (786-0) was 93.62% and the Activity (SNB-75) was 84%. The GI50 ([2]; read-out: GI50) was 2.72 µM, the CC50 [2, 7] was over 100 µM and the GI50 [2, 8] was 2.69 µM. It also gave a CC50 [2, 9] of over 100 µM, a TGI ([2]; read-out: Log10TGI (converted)) of 24.5 µM and a TGI ([2]; read-out: TGI) of 24.8 µM. The Activity (M14) was 97%, the GI50 (SF-295; read-out: GI50) was 4.49 µM and the CC50 (SF-295; [7]) was 45.7 µM. The GI50 (SF-295; [8]) was 4.47 µM, the CC50 (SF-295; [9]) was 45.7 µM and the TGI (SF-295; read-out: Log10TGI (converted)) was 17.4 µM. The TGI (SF-295; read-out: TGI) was 17.6 µM, the Activity (OVCAR-8) was 97% and the Activity (NCI-H522) was 58.36%. The Activity (NCI-H23 [3]) was 34%, the Activity (DU-145) was 105.62% and the Activity (SK-MEL-28) was 93%. For the same compound, the Activity (SNB-19) was 94%, the Activity (NCI-H23 [4]) was 85% and the Activity (SN12C) was 100.7%. The Activity (NCI-H460) was 31%, the Activity (UACC-62) was 73% and the GI50 (IGROV-1 [5]; read-out: GI50) was 11.3 µM. The CC50 (IGROV-1 [5]; [7]) was over 100 µM, the GI50 (IGROV-1 [5]; [8]) was 11.2 µM and the CC50 (IGROV-1 [5]; [9]) was over 100 µM. The TGI (IGROV-1 [5]; read-out: Log10TGI (converted)) was 34.7 µM, the TGI (IGROV-1 [5]; read-out: TGI) was 34.6 µM and the GI50 ([6]; read-out: GI50) was 0.148 µM. It also gave a CC50 [6, 7] of 9.36 µM and a GI50 [6, 8] of 0.148 µM.
